Bioassay records deposited in PubChem by Johns Hopkins Ion Channel Center.
Hits are enriched below; roughly 3.7% of the tested compounds scored in any of these assays.
KCNQ1 block = blocks the human KCNQ1 potassium channel. 310,000 compounds, 1.3% hits. CHO-K1 KCNQ1, FluxOR thallium flux fluorescence; stronger effect = higher value. B-score at 10 µM. AID 2642. P51787;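 active = compounds whose thallium flux B-score, printed positive for inhibition, exceeds three library SD while starting fluorescence stays within three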;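 note: channel opened by potassium depolarization with thallium stimulus after 20 min compound exposure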
KCNK9 block = human KCNK9 channel inhibition; HEK293 KCNK9, FluxOR thallium flux fluorescence; stronger effect = lower value; B-score at 10 µM; 310,000 compounds, 1.2% hits;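 active = ratio B-score over 3 SD below the library mean, with starting fluorescence within 5 SD of its mean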;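 note: negative B-score means less thallium flux so channel inhibition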
KCNK3 inh = human KCNK3 channel inhibition, primary screen. B-score at 10 µM. 340,000 compounds, 0.84% hits. CHO-KCNK3 thallium flux, FluxOR fluorescence; stronger effect = lower value. O14649;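 active = B-score under library mean minus 4 SD, starting fluorescence ratio at most library mean plus 5 SD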;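 note: more negative B-score means stronger inhibition of thallium flux through KCNK3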
Kir21 inh = inhibitors of mouse Kir2.1 inward-rectifier potassium channel; P35561; 310,000 compounds, 0.85% hits; AID 1672; B-score at 10 µM; HEK293-Kir2.1, FluxOR thallium flux fluorescence; stronger effect = lower value;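 active = fluorescence ratio B-score at or below minus 3 SD of library scores, with starting-brightness B-score within 2 SD, cut at about -4.2 in these data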;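 note: channel flux triggered by added potassium and thallium sulfate stimulus; B-score of peak minus minimum fluorescence over baseline after thallium stimulus; more negative B-score means stronger Kir2.1 block with less thallium influx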
KCNQ1 pot = potentiators or activators of human KCNQ1 potassium channel; P51787; CHO-K1 KCNQ1, thallium flux FluxOR fluorescence; stronger effect = higher value; B-score at 10 µM; 310,000 compounds, 0.35% hits; AID 2648;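 active = fluorescence ratio B-score, a plate-corrected score, at least three library SD, with initial intensity B-score within 5 SD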
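Assay system: stable KCNQ1 CHO-K1 line; medium: assay buffer, equal DMSO in all wells; timing: 90 min dye loading and 20 min compound exposure, both at room temperature; technique: kinetic FluxOR thallium fluorescence, 10-s 1-Hz baseline, 110-s post-stimulus read; read-out basis: B score of baseline-normalized fluorescence ratio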
hERG protect = shields human hERG channel from block by proarrhythmic agents | Q12809 | CHO-hERG, FluxOR thallium flux, dofetilide IC70 present | activation (rescue from dofetilide block), less the hit threshold, % at 10 µM | 310,000 compounds, 0.51% hits | AID 1511;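 active = activation above the mean of controls blocked by dofetilide plus 5 SD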;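 note: thallium influx through hERG after potassium depolarization seen as dye fluorescence rise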
* marks the source's active call; other numbers are inactive results; i = inactive; x = not tested or not shown.

SMILES	KCNQ1 block	KCNK9 block	KCNK3 inh	Kir21 inh	KCNQ1 pot	hERG protect
Cc1ccc2c(c1)nnn2C1CCN(CC(=O)NNC(=O)c2ccco2)CC1	i	i	i	0	i	-9.3
CCN(c1ccc(F)cc1)S(=O)(=O)c1cccc2nsnc12	i	i	i	-5.49*	i	-4.9
CCOc1ccc(-n2cc(-c3ccccc3)c3c(=S)nc[nH]c32)cc1	i	i	i	0.67	39*	-2.4
N#Cc1ccc(COc2cccc3cccnc23)cc1	i	i	i	0.35	i	-7.7
O=C(c1cc2nc(-c3cccs3)cc(C(F)(F)Cl)n2n1)N1CCCc2ccccc21	i	-6.72*	i	-1.52	i	-8.1
CCCCCCCCCCCCCCCC[n+]1ccc(C(N)=O)cc1	x	x	i	x	x	x
Brc1cnc2nc(SC/C=C/c3ccccc3)[nH]c2c1	i	i	i	0.16	i	-7.5
Cc1ccccc1OCC(O)CNC1CCC(NCC(O)COc2ccccc2C)CC1 (stereo not drawn)	i	i	i	-5.5*	i	-2.5
CCOc1ccc(OCCOCCN2CCc3ccccc3C2)cc1	i	i	i	-4.21*	i	-8.6
Cc1ccc(O)c(C(=O)c2cc(C#N)c(=O)n(Cc3ccccc3)c2)c1	i	i	i	0.49	i	-2.6
C=CCN1C(=O)CSc2ccc(C(=O)NCc3cccs3)cc21	i	i	i	0.04	i	46.5*
O=C(CSCc1ccccc1)N1CCN(c2ccccc2)CC1	i	i	i	-0.88	i	-6.3
S=C(NCc1ccc(Cl)cc1)Nc1ccccc1	i	i	i	0.39	i	-7.0
Clc1ccccc1CSc1nnc(-c2cccnc2)n1Cc1ccco1	i	i	i	-4.44*	i	-14.6
CC(C)CCNC(=O)C1CCCCN1S(=O)(=O)c1ccc(F)cc1 (stereo not drawn)	i	i	i	-0.06	i	5.0*
O=C(O)c1ccc(Cl)cc1Nc1nc2cc(Cl)ccc2o1	i	i	i	0.75	i	5.6*
CN(C)S(=O)(=O)c1cccc(NC(=O)C(c2ccccc2)c2ccccc2)c1	i	i	i	1.56	i	-8.2
CCOc1ccc2nc(N(CCN(C)C)C(=O)c3cc4ccccc4cc3OC)sc2c1	i	i	i	2.39	i	-18.5
CC1CC(C)C[N+](=C2C=C(N3CCCC3)CC(C)(C)C2)C1 (stereo not drawn)	8*	i	i	-5.82*	i	-17.1
O=S(=O)(c1ccccc1)c1ccc(N2CCCCCC2)cc1	i	i	i	0	i	-5.5
Cc1ccc(-c2csc(NC(=S)NC(=O)c3cccs3)n2)cc1	i	i	i	1.84	i	-3.3
N#Cc1ccc(-c2cccnc2)nc1SCc1ccc(Cl)c(Cl)c1	i	i	i	3.04	i	-4.3
Cc1ccc(C(=O)c2ccc(C)cc2)cc1	i	i	i	0.21	i	1.6
CN1CCC(OC(=O)COc2ccccc2)CC1	i	i	i	-0.4	i	-4.3
CCOc1ccc(Cl)cc1CNCCCSc1nc(C)cc(C)n1	i	i	i	-6.59*	i	-7.4
SMILES	KCNQ1 block	KCNK9 block	KCNK3 inh	Kir21 inh	KCNQ1 pot	hERG protect
CC(C)n1ncc2c(C(=O)NCc3cccnc3)cc(C3CC3)nc21	x	x	i	x	x	x
O=C(c1ccccc1)c1ccc2nc(-c3ccco3)c(-c3ccco3)nc2c1	9*	i	i	-0.79	i	-17.1
CCN(CC(=O)NCc1ccc(F)cc1)C(=O)c1cccnc1SC	i	i	i	-0.4	i	-9.6
COCCNC(=O)c1cc2cc3ccc(OC)cc3nc2o1	i	i	i	0.78	i	-4.1
CCn1cc(SCC(=O)NCc2ccc3c(c2)OCO3)c2ccccc21	i	i	i	-4.72*	i	-13.2
Cc1cc(C)cc(NS(=O)(=O)c2ccc(-c3cnc(C4CC4)o3)cc2)c1	i	i	i	3.14	7*	-13.5
Cc1cccc(N2C(=O)/C(=C\c3ccc(OC(F)F)cc3)c3ccccc3C2=O)c1	i	i	i	-4.35*	i	-2.7
N#CC(C(=O)NCCc1ccccc1)c1nc2ccccc2nc1N1CCCCC1 (stereo not drawn)	i	i	i	0.45	i	-11.7
COc1ccc(/C=N/NC(=O)c2ccn[nH]2)cc1COc1ccc([N+](=O)[O-])c(C)c1	6*	i	i	-1.29	i	-7.9
Cc1nc2ccccc2c(=O)n1/N=C/C=C/c1ccccc1	i	i	i	-0.55	i	-6.5
COCCCC1CCN(C(=O)C2CCC(=O)N(CCc3cccc(F)c3)C2)CC1 (stereo not drawn)	i	i	i	0.53	i	-9.3
COc1ccccc1NC(=O)c1ccc2c(c1)CCN2S(C)(=O)=O	i	i	i	0.07	i	-4.9
CC(=O)NCCC(=O)Nc1ccc(C)c(F)c1	i	i	i	-1.1	i	5.4*
COc1ccc(C(C(=O)Nc2ccc(C(C)C)cc2)N(Cc2ccco2)C(=O)CC2NC(=O)NC2=O)cc1 (stereo not drawn)	6*	i	i	0.1	i	-2.7
S=C(Nc1ccccc1)Nc1cc(Cl)ccc1Oc1ccccc1	9*	i	i	-1.34	i	-6.7
COc1ccc(CN2CCN(C3CCSCC3)CC2CCO)c(C)c1C (stereo not drawn)	i	i	i	1.81	i	-8.4
O=C(Nc1ccc(CN2CCOCC2)cc1)c1ccc(Cl)cc1Cl	i	i	i	0.04	i	-1.7
CCc1ccc(-c2cc(C)no2)cc1S(=O)(=O)N1CCN(c2ccccc2)CC1	6*	i	i	0.88	i	-10.6
O=C1C(SCCO)=C(SCCO)C(=O)c2ccccc21	x	x	-15*	x	x	x
CCNS(=O)(=O)c1ccc(CCC(=O)N2CCN(c3ccccc3)CC2)cc1	i	i	i	-0.58	i	-6.3
Cc1cc(SCC(=O)NCCC2=CCCCC2)nc2ccccc12	i	i	i	-16.1*	i	-10.9
